For data set [1], the system named is RAW264.7. As to the kind of experiment: Anti-inflammatory activity in mouse RAW264.7 cells assessed as inhibition of LPS-induced nitric oxide production incubated for 24 hrs by Griess reagent based assay. The format is functional, cell-based. To be noted: RAW264.7, 24 h. The essentials: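 RAW 264.7 macrophages grown in DMEM with 5% heat-inactivated FCS at 37 °C, 5% CO2; plated at 2 × 10^5 cells/well and stimulated with LPS (1000 ng/mL) concurrently with test agents (DMSO stocks diluted in PBS) for 24 h. Nitrite in medium measured with Griess reagent at 550 nm against NaNO2 standard curve; LPS-only set as 100%; triplicates; IC50 reported.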

Data set [2] can be described thus: Antioxidant activity assessed as DPPH free radical scavenging activity incubated for 30 mins by ELISA method. To be noted: 0.5 h; read-out: ED50 (the source's name). The class given is physicochemical. The essentials:
(§1)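 Sample (120 μL, 10−100 μg/mL) mixed with 30 μL of 0.75 mM DPPH in methanol, shaken in the dark at room temperature for 30 min, absorbance read at 517 nm on a plate reader. Methanol negative control, α-tocopherol (10−40 μg/mL) positive control. ED50 taken as concentration scavenging 50% of DPPH radicals.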
Background: The DPPH test is a chemical assay of radical scavenging.

Data set [3] in a line: Antioxidant activity assessed as DPPH free radical scavenging activity at 100 ug/ml incubated for 30 mins by ELISA method. The format is physicochemical. The following applies: 0.5 h. A digest of the protocol: as §1
The test system of data set [4] is RAW264.7. Nature of the data set: Anti-inflammatory activity in mouse RAW264.7 cells assessed as inhibition of LPS-induced nitric oxide production at 20 ug/ml incubated for 24 hrs by Griess reagent based assay. The class given is functional, cell-based. A digest of the protocol:
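RAW 264.7 macrophages grown in DMEM with 5% heat-inactivated fetal calf serum at 37 °C, 5% CO2. Cells seeded at 2 × 10^5/well, treated with compound (DMSO stock diluted in PBS) together with LPS 1000 ng/mL for 24 h. Medium nitrite read with Griess reagent at 550 nm against NaNO2 standard curve; LPS-only NO set as 100%; triplicate; quercetin positive control.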

Calls of active or inactive are those of the source. The rule behind the calls is not given here.

For the molecule `O=c1c(O)c(-c2ccc(O)c(O)c2)oc2cc(O)cc(O)c12` [QUERCETIN], the IC50 (usually the concentration at which inhibition is half-maximal) in the data set with RAW264.7 [1] came out at 1.8 µM.
Consider `O=C(/C=C/c1ccc(O)c(O)c1)OC[C@H]1O[C@@H](Oc2cc(/C=C/c3ccc(O)c(O)c3)oc(=O)c2)[C@H](O)[C@@H](O)[C@@H]1O`, for which the EC50 in data set [2] was 13 µM. Moreover, the IC50 in the data set on RAW264.7 [1] was determined as 14.9 µM. Also, the Activity in data set [3] turned out to be 99%.
With `O=C(/C=C/c1ccc(O)cc1)OC[C@H]1OC(O)[C@H](O)[C@@H](O)[C@@H]1O` (some centres undefined), the inhibition entry in the data set with RAW264.7 [4] was “inactive”. The Activity in data set [3] is on record as 5%.
Regarding `O=C(/C=C/c1ccc(O)c(O)c1)O[C@@H]1O[C@H](CO)[C@@H](O)[C@H](O)[C@H]1O`, the EC50 in data set [2] is 29.1 µM. The inhibition result with RAW264.7 [4] was “inactive”. Besides, the Activity in data set [3] is reported as 99.3%.
Taken in the same sequence, the figures for `COc1cc(/C=C/C(=O)OC[C@H]2O[C@@H](Oc3ccc(/C=C/C(=O)O[C@@H]4O[C@H](CO)[C@@H](O)[C@H](O)[C@H]4O)cc3O)[C@H](O)[C@@H](O)[C@@H]2O)ccc1O` were 87 µM, “inactive” and 74.8%.
For `O=C(/C=C/c1ccc(O)cc1)OC[C@H]1O[C@@H](Oc2ccc(/C=C/C(=O)O[C@@H]3O[C@H](CO)[C@@H](O)[C@H](O)[C@H]3O)cc2O)[C@H](O)[C@@H](O)[C@@H]1O`, in the data set with RAW264.7 [4], the inhibition result was “inactive”. The Activity in data set [3] is given as 7.8%.
As to `O=C(/C=C/c1ccc(O[C@@H]2O[C@H](COC(=O)/C=C/c3ccc(O)c(O)c3)[C@@H](O)[C@H](O)[C@H]2O)c(O)c1)OC[C@H]1O[C@@H](Oc2cc(/C=C/c3ccc(O)c(O)c3)oc(=O)c2)[C@H](O)[C@@H](O)[C@@H]1O`, the EC50 in data set [2] came out at 17 µM. Besides, the inhibition entry in the data set on RAW264.7 [4] was “inactive”. For the same molecule, in data set [3], the Activity came out at 98.8%.
On to `Cc1c(C)c2c(c(C)c1O)CCC(C)(CCCC(C)CCCC(C)CCCC(C)C)O2` (racemic) [alpha-TOCHOPHEROL], for which the EC50 in data set [2] came out at 27.8 µM.
As for `O=C(/C=C/c1ccc(O)cc1)OC[C@H]1O[C@@H](Oc2cc(/C=C/C(=O)O[C@@H]3O[C@H](CO)[C@@H](O)[C@H](O)[C@H]3O)ccc2O)[C@H](O)[C@@H](O)[C@@H]1O`, the inhibition result in the data set with RAW264.7 [4] is “inactive”. Also, the Activity in data set [3] came to 32.2%.
`O=C(O)/C=C/c1ccc(O[C@@H]2O[C@H](CO)[C@@H](O)[C@H](O)[C@H]2O)c(O)c1`: in data set [2], the EC50 came to 175 µM. Moreover, the inhibition entry in the data set on RAW264.7 [4] was “inactive”. Besides, the Activity in data set [3] worked out at 91.2%.
With `O=C(/C=C/c1ccc(O)c(O)c1)OC[C@H]1OC(O)[C@H](O)[C@@H](O)[C@@H]1O` (some centres undefined), the inhibition result with RAW264.7 [4] is “inactive”. Moreover, the Activity in data set [3] is given as 9.8%.
With `O=C(/C=C/c1ccc(O)c(O)c1)OC[C@H]1O[C@@H](Oc2ccc(/C=C/C(=O)O[C@@H]3O[C@H](CO)[C@@H](O)[C@H](O)[C@H]3O)cc2O)[C@H](O)[C@@H](O)[C@@H]1O`, the EC50 in data set [2] came to 13.3 µM. In addition, the inhibition result in the data set with RAW264.7 [4] was “inactive”. Moreover, the Activity in data set [3] stood at 99.8%.
On to `O=C(/C=C/c1ccc(O)c(O)c1)OC[C@H]1O[C@@H](Oc2ccc(/C=C/C(=O)O[C@@H]3O[C@H](CO)[C@@H](O)[C@H](O)[C@H]3O)cc2)[C@H](O)[C@@H](O)[C@@H]1O`, for which, in data set [2], the EC50 came out at 47 µM. Moreover, the inhibition result with RAW264.7 [4] was “inactive”. Also, the Activity in data set [3] amounted to 99.7%.
`O=C(/C=C/c1ccc(O)c(O)c1)OC[C@H]1O[C@@H](Oc2cc(/C=C/C(=O)O[C@@H]3O[C@H](CO)[C@@H](O)[C@H](O)[C@H]3O)ccc2O)[C@H](O)[C@@H](O)[C@@H]1O`: the EC50 in data set [2] was determined as 39.9 µM. The inhibition result in the data set on RAW264.7 [4] is “inactive”. Further, the Activity in data set [3] is given as 99.4%.

The values are drawn from ChEMBL document CHEMBL3588809, “Antioxidant and Anti-Inflammatory Phenolic Glycosides from Clematis tashiroi” (J Nat Prod, 2015).
